pIC50: −log10 of the molar value.
How the values were obtained:
[1] = Selectivity ratio of IC50 for human THP1 cells to IC50 for Streptococcus pneumoniae; assay type: ADME, cell-based, THP-1
[2] = Selectivity ratio of IC50 for human THP1 cells to IC50 for Staphylococcus aureus; assay type: ADME, cell-based, THP-1
Klebsiella pneumoniae = experiment: Antibacterial activity against Klebsiella pneumoniae after 18 hrs; assay type: functional, organism-based
Procedure, shortened: (§1)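 Strains first grown on Mueller-Hinton agar, then in Mueller-Hinton broth with CaCl2/MgCl2 for 18 h at 37 °C. Serial dilutions were made (K. pneumoniae and P. aeruginosa […]) and equilibrated 30 min at 37 °C. Cultures were added to the samples, shaken 18 h at 37 °C and 60% humidity, and read at OD650. Controls were no inhibitor and 50 µg/mL streptomycin.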

Staphylococcus aureus = experiment: Antibacterial activity against Staphylococcus aureus after 18 hrs; assay type: functional, organism-based; procedure, shortened: as §1
THP-1 = experiment: Cytotoxicity against human THP1 cells after 72 hrs by WST1 assay; assay type: cell-based; details: THP-1, 72 h
Procedure, shortened: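 Cells were kept in RPMI 1640 with 10% FBS, 2 mM L-glutamine, penicillin/streptomycin and 10 µM 2-mercaptoethanol at 37 °C, 5% CO2, and seeded at 2.5 × 10^4 cells/well. Samples were tested at 250 µg/mL final for 72 h. WST-1 was added for a further 1–2 h, then A450 was read. Controls were 10 µM camptothecin and 0.1% DMSO.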

[3] = Selectivity ratio of IC50 for Pseudomonas aeruginosa to IC50 for Staphylococcus aureus; assay type: functional
Streptococcus pneumoniae = experiment: Antibacterial activity against Streptococcus pneumoniae after 18 hrs; assay type: functional, organism-based; procedure, shortened: as §1
Pseudomonas aeruginosa = experiment: Antibacterial activity against Pseudomonas aeruginosa after 18 hrs; assay type: functional, organism-based; procedure, shortened: as §1
[4] = Selectivity ratio of IC50 for Klebsiella pneumoniae to IC50 for Staphylococcus aureus; assay type: functional

pIC50 (Klebsiella pneumoniae): < 3.38 | pIC50 (Staphylococcus aureus): 4.28 | pIC50 (Streptococcus pneumoniae): 4.24 | pIC50 (Pseudomonas aeruginosa): < 3.38
Compound: CCCCCCCCCCCC(=O)O[C@H]1[C@@H](O[C@@]2(CO)O[C@@H](CO)[C@H](O)[C@H]2O)O[C@H](CO)[C@@H](O)[C@@H]1OC(=O)C=C(C)C [PHYSALOSIDE A]
selectivity ratio [1]: > 10 | selectivity ratio [2]: > 10 | pIC50 (THP-1): < 3.10 | Ratio IC50 [3]: > 8 | Ratio IC50 [4]: > 8

— ChEMBL document CHEMBL1142593, “Physaloside A, an acylated sucrose ester from Physalis viscosa” (J Nat Prod, 2005)
